Assay results as given in PubChem BioAssay.

Assay: S. cerevisiae growth inhibition in restrictive medium, OD615, pilot screen, restrictive growth control, yeast lifespan reduction project (AID 706);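 note: modified DeaD lifespan yeast strain shifted to restrictive glucose medium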
Conditions: OD615, 48 h, at 10 µM, hits give high values;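 active = growth inhibition above a set limit, 3 SD over mean compound inhibition, in both replicates (cut at about 43% in these data); inconclusive = above the limit in only one replicate; inactive = at or below the limit in both replicates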
In short: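 Assay system: engineered S. cerevisiae DeaD strain; Buffer or medium: CSMM-D glucose medium; Dosing: 10 µM compound, 0.25% DMSO; Times: cell pre-growth 4 h, compound exposure 48 h, 30 °C; Detection: absorbance (optical density) measured at 615 nm.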

Growth inhibition, inactive:
Cc1c(/C=N/n2cnnc2)c2ccccc2n1C 11.6%
Cn1c(C(=O)N2CCC(C(=O)N3CCOCC3)CC2)cc2sccc21 -7.13%
CCN1CCN(CC(=O)Nc2cccc(C)c2C)C(=O)C1=O -7.93%
CCOC(=O)N1CCN(CC(=O)Nc2cc3c(cc2C(C)=O)OCO3)CC1 13%
Cc1c(C#N)c2ncn(Cc3ccccc3)c(=O)c2n1-c1ccccc1 -0.37%
C=C(C)Cn1c(C2CC(=O)N(Cc3ccccc3)C2)nc2ccccc21 (configuration not stated) -1.79%
COc1ccc(OC)c(NC(=O)COC(=O)c2ccc(S(=O)(=O)N3CCOCC3)cc2)c1 1.01%
OC(COc1cccc2ccccc12)CN1CCN(c2ccccn2)CC1 (configuration not stated) 1.3%
Cc1nnc(SCC(=O)NC(C)c2ccccc2)[nH]c1=O (configuration not stated) -9.25%
CCOC(=O)c1sc(N)nc1-c1ccccc1 1.07%
CCP(=O)(c1ccccc1)C(C)(C)O (configuration not stated) -8.84%
Cc1nn(C)c(C)c1NS(=O)(=O)c1ccccc1 -6.73%
CC(C)c1nnc(NC(=O)c2ccc(S(=O)(=O)N3CCOCC3)cc2)s1 -24.1%
CCCSC1=N/C(=C\c2ccsc2)C(=O)S1 -3.12%
c1ccc2c(c1)CCCN2c1nc2ccccc2n2cnnc12 -9.76%
Cn1c(C(=O)NCCN2CCc3ccccc3C2)cc2c(=O)n(C)c3ccccc3c21 4.4%
O=C(NCc1cccnc1)c1ccc(CS(=O)(=O)c2ccc(Br)cc2)o1 -13.7%
